Test results as given in ChEMBL document CHEMBL3085648, “Enhancement of kinase selectivity in a potent class of arylamide FMS inhibitors” (Bioorg Med Chem Lett, 2013).
Activity calls are given as the source filed them. No cut-off for these calls is given here.

How the values were obtained:
[1] = Metabolic stability in rat liver microsomes assessed as compound remaining after 10 mins; assay type: ADME; conditions: read-out: Stability
In short: (§1)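 Compound was incubated with human, mouse or rat liver microsomal preparations. Stability is the percent of compound remaining after 10 min.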

[2] = Metabolic stability in mouse liver microsomes assessed as compound remaining after 10 mins; assay type: ADME, Microsome; conditions: for remaining at 10 min: liver microsomes, read-out: Stability; in short: as §1
[3] = target: T1, Macrophage colony-stimulating factor 1 receptor (Mus musculus, UniProt P09581); experiment: Inhibition of FMS in mouse BMDM cells; assay type: cell-based
T1 sequence (P09581 whole entry): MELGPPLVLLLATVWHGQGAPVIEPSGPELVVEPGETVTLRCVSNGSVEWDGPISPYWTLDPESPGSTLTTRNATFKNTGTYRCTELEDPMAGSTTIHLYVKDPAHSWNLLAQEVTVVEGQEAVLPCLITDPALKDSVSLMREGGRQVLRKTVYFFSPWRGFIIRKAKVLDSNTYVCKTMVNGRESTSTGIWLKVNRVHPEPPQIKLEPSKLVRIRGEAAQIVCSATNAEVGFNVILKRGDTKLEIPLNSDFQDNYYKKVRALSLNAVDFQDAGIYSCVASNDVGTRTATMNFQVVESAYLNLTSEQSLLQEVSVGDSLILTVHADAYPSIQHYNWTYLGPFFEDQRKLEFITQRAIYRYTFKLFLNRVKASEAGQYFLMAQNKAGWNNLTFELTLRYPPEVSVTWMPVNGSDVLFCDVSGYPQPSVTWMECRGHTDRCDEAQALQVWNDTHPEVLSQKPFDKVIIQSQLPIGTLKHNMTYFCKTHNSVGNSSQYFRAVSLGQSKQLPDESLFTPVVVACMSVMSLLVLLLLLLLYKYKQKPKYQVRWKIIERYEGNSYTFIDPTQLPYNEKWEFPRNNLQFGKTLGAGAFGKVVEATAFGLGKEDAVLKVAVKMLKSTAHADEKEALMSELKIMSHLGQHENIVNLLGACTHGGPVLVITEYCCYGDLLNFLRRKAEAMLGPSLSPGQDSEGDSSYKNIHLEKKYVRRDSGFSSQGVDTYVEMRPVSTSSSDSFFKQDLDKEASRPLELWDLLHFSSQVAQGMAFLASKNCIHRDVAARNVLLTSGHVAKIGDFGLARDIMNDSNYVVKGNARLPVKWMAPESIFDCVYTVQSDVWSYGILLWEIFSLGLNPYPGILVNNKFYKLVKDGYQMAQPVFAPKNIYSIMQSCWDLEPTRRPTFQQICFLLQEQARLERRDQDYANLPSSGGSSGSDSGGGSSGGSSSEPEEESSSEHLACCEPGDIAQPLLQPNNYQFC

[4] = Metabolic stability in human liver microsomes assessed as compound remaining after 10 mins; assay type: ADME; conditions: liver microsomes, read-out: Stability; in short: as §1
Rattus norvegicus [5] = experiment: Antiinflammatory activity in chronic phase of po dosed Lewis rat arthritis model assessed as inhibition of SCW-induced ankle swelling administered as bid for 14 days; assay type: functional, organism-based
In short: (§2)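 Female Lewis rats (80–100 g) received streptococcal cell wall material ip on day 0. On day 5, rats with a distinct acute-phase joint swelling response were randomized (n = 7/group). Vehicle, 10 or 40 mg/kg was given orally bid from day 10 (start of chronic phase) for 14 days. Ankle and paw swelling were followed.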

Rattus norvegicus [6] = experiment: Antiinflammatory activity in chronic phase of Lewis rat arthritis model assessed as inhibition of SCW-induced ankle swelling at 10 to 40 mg/kg, po bid administered for 14 days; assay type: functional, organism-based; in short: as §2
Mus musculus = experiment: Inhibition of CSF-1-induced c-fos gene expression in mouse spleen at 40 mg/kg, po after 6 hrs; assay type: functional
In short: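 In the mouse pharmacodynamic model, compound was given orally. Spleen c-fos mRNA induced by an iv injection of CSF-1 was measured 6 or 8 h after dosing.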

[7] = Plasma concentration in Sprague-Dawley rat at 10 mg/kg, po bid administered for 5 days measured 2 hrs post last dose; assay type: ADME, organism-based; design: dose 10 mg/kg, route oral
In short: (§3)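 Female Sprague–Dawley rats (150–200 g) were dosed orally bid for 4 days with vehicle (n = 4) or 10–40 mg/kg (n = 3), as a solution at 6 ml/kg in 20% HPβCD. A final dose was given on day 5 and rats were sacrificed 2 h later. Plasma drug level, body weight versus vehicle controls and blood reticulocytes were assessed.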

Rattus norvegicus [8] = experiment: Toxicity in Sprague-Dawley rat at 40 mg/kg, po bid after 4.5 days; assay type: organism-based; design: dose 40 mg/kg, route oral; conditions: in vivo, 108 h; in short: as §3
[9] = Plasma concentration in Sprague-Dawley rat at 40 mg/kg, po bid administered for 5 days measured 2 hrs post last dose; assay type: ADME, organism-based; design: dose 40 mg/kg, route oral; in short: as §3
Rattus norvegicus [10] = experiment: Toxicity in Sprague-Dawley rat assessed as blood reticulocyte level at 40 mg/kg, po bid after 4.5 days; assay type: organism-based; design: dose 40 mg/kg, route oral; conditions: in vivo, 108 h; in short: as §3
Rattus norvegicus [11] = experiment: Toxicity in Sprague-Dawley rat assessed as body weight loss at 40 mg/kg, po bid after 4.5 days relative to vehicle-treated control; assay type: organism-based; design: dose 40 mg/kg, route oral; conditions: in vivo, 108 h; in short: as §3
[12] = target: Mast/stem cell growth factor receptor Kit (Homo sapiens, UniProt P10721); experiment: Inhibition of KIT (unknown origin)
Mast/stem cell growth factor receptor Kit, sequence (P10721 whole entry): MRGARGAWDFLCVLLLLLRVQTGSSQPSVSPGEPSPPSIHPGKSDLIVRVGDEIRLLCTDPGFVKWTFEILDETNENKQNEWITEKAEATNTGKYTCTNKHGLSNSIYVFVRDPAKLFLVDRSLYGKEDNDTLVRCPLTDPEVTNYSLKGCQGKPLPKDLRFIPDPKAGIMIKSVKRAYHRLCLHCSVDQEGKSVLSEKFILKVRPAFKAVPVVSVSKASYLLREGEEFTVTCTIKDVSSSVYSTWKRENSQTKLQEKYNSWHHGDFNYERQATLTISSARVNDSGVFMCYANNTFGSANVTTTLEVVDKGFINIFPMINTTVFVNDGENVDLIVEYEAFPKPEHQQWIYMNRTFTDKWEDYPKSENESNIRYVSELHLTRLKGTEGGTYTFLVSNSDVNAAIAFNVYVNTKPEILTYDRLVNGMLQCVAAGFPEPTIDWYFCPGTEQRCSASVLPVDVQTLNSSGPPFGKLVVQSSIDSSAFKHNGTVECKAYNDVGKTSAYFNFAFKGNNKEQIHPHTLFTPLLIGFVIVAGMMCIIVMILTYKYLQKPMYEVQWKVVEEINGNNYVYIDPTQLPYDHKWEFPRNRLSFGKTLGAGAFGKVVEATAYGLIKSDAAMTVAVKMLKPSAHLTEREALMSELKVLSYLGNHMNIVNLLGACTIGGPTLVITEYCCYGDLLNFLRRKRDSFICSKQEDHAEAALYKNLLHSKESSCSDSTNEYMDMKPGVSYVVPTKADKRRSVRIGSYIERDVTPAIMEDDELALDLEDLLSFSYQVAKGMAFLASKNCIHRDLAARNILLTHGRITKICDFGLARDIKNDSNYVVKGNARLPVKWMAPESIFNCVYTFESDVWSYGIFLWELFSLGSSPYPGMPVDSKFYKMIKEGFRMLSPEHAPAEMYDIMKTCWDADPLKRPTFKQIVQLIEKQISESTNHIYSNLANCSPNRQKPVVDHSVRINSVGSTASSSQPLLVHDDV

remaining at 10 min [1] [%] | IC50 [3] [µM] | remaining at 10 min [4] [%] | remaining at 10 min [2] [%] | Structure (SMILES) | further results
96 | 0.025 | 110 |  | CC1(C)CC=C(c2cc(C(C)(C)O)ccc2NC(=O)c2nc(C#N)c[nH]2)CC1 | Stability ([2]; microsomes, 10 min): 124%
5 | 0.086 | 109 |  | CC1(C)CC=C(c2cc(CCS(N)(=O)=O)ccc2NC(=O)c2nc(C#N)c[nH]2)CC1 | 
 | 0.033 |  |  | CC1(C)CC=C(c2cc(C(C)(C)CO)ccc2NC(=O)c2nc(C#N)c[nH]2)CC1 | 
 |  |  |  | CC1(C)CC=C(c2cc(C(C)(C)N3CCN(CCO)CC3)ccc2NC(=O)c2ncc(C#N)[nH]2)CC1 | Activity (Rattus norvegicus [5]): Dose-dependent effect; Activity (Rattus norvegicus [6]): Active; inhibition in vivo at 40 mg/kg (Mus musculus): 78%
 | > 0.1 |  |  | CC1(C)CC=C(c2cc(CC(=O)NCCCO)ccc2NC(=O)c2ncc(C#N)[nH]2)CC1 | 
2 |  | 101 | 79 | CC1(C)CC=C(c2cc(CN3CCN(CCO)CC3)ccc2NC(=O)c2nc(C#N)c[nH]2)CC1 | 
 | 0.21 |  |  | N#Cc1c[nH]c(C(=O)Nc2ccc(S(=O)(=O)N3CCOCC3)cc2C2=CCCCC2)n1 | 
63 |  | 110 | 98 | CC1(C)CC=C(c2cc(C(C)(C)N3CCN(CCO)CC3)ccc2NC(=O)c2nc(C#N)c[nH]2)CC1 | concentration at 2 h [7]: 0.68 µM; Activity (Rattus norvegicus [8]): Non-toxic; concentration at 2 h [9]: 5.16 µM; Activity (Rattus norvegicus [10]): Non-toxic; Activity (Rattus norvegicus [11]): Non-toxic
 | > 0.15 |  |  | CC(O)c1ccc(NC(=O)c2ncc(C#N)[nH]2)c(C2=CCC(C)(C)CC2)c1 (configuration not stated) | 
3 | 0.04 | 7 | 3 | N#Cc1cnc(C(=O)Nc2ccc(CCO)cc2C2=CCCCC2)[nH]1 | 
 |  |  |  | CC1(C)CC=C(c2cc(C(C)(C)OCCN3CCCC3)ccc2NC(=O)c2nc(C#N)c[nH]2)CC1 | IC50 [12]: 0.025 µM
 | 0.021 |  |  | CC1(C)CC=C(c2cc(CCS(=O)(=O)NN)ccc2NC(=O)c2nc(C#N)c[nH]2)CC1 | 
4 |  | 118 | 93 | N#Cc1c[nH]c(C(=O)Nc2ccc(CCS(=O)(=O)N3CCOCC3)cc2C2=CCCCC2)n1 | 
 | > 0.3 |  |  | CC1(C)CC=C(c2cc(-c3nnn[nH]3)ccc2NC(=O)c2ncc(C#N)[nH]2)CC1 | 
28 |  | 93 | 62 | CC1(C)CC=C(c2cc(C(C)(C)NCCS(C)(=O)=O)ccc2NC(=O)c2nc(C#N)c[nH]2)CC1 | 
32 |  | 108 | 84 | CCN1CCN(C(C)(C)c2ccc(NC(=O)c3nc(C#N)c[nH]3)c(C3=CCC(C)(C)CC3)c2)CC1 | IC50 [12]: 0.05 µM
 | 0.017 |  |  | CC1(C)CC=C(c2cc(C(C)(C)N3CCOCC3)ccc2NC(=O)c2nc(C#N)c[nH]2)CC1 | 
78 |  | 79 | 50 | COCCNC(C)(C)c1ccc(NC(=O)c2nc(C#N)c[nH]2)c(C2=CCC(C)(C)CC2)c1 | IC50 [12]: 0.042 µM
 | > 0.15 |  |  | CC1(C)CC=C(c2cc(S(N)(=O)=O)ccc2NC(=O)c2nc(C#N)c[nH]2)CC1 | 
 | 0.059 |  |  | CC1(C)CC=C(c2cc(S(C)(=O)=O)ccc2NC(=O)c2nc(C#N)c[nH]2)CC1 | 
39 |  | 104 |  | CN(C)CCOC(C)(C)c1ccc(NC(=O)c2ncc(C#N)[nH]2)c(C2=CCC(C)(C)CC2)c1 | 
 | 0.023 |  |  | N#Cc1cnc(C(=O)Nc2ccc(CCS(=O)(=O)NN)cc2C2=CCCCC2)[nH]1 | 
